The subject of data set [1] is PANC-1. As to the kind of experiment: Antitumor activity against human PANC1 cells xenografted in BALB/c nude mouse assessed as inhibition of tumor cell proliferation by measuring reduction in Ki67+ cells at 150 mg/kg/day, po for 30 days by IHC analysis. In kind it is functional, organism-based. The essentials:
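PANC-1 subcutaneous xenografts in female BALB/c nude mice dosed orally for 30 days. Tumor tissue taken and stained by immunohistochemistry for Ki-67-positive cells, compared with vehicle.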

Data set [2] deals with NCI-H446. As to the kind of experiment: Antiproliferative activity against human NCI-H446 cells assessed as reduction in cell viability incubated for 72 hrs by MTT assay. It counts as functional, cell-based.
Data set [3] deals with PANC-1. As to the kind of experiment: Induction of cell cycle arrest in human PANC1 cells assessed as increase in accumulation at G2 phase incubated for 48 hrs by propidium iodide staining based flow cytometry. It counts as functional. The essentials:
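PANC-1 and BXPC-3 cells in 6-well plates treated with a concentration series for 48 h. Stained with 50 µg/mL propidium iodide for 30 min in the dark. DNA content analysed by flow cytometry for cell-cycle phase distribution.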

The target of data set [4] is T1, NAD-dependent protein deacylase sirtuin-6 (Homo sapiens, UniProt Q8N6T7). As to the kind of experiment: […] in human BxPC3 cells assessed as reduction in H3K18ac levels incubated for 72 hrs by Western blot analysis. It counts as cell-based. The conditions noted are these: BXPC-3. The essentials:
(§1)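 Cells incubated 72 h with various compound concentrations; whole-cell RIPA lysates with protease inhibitors, BCA-normalised, separated on 12% SDS-PAGE, transferred to PVDF, blocked in 5% milk or BSA. Probed 10 h at 4 °C with antibodies to SIRT6, acetyl-H3K9/K18/K56, total H3, Lin28b, Myc, IGF2BP3, β-actin; HRP secondary, chemiluminescent detection.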

Data set [5] has as its target Protein deacetylase HDAC6 (Homo sapiens, UniProt Q9UBN7). Description: Inhibition of HDAC6 (unknown origin) by FDL assay. In a few lines: (§2)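 Selectivity testing by FDL assay at concentrations up to 200 µM. SIRT1-2 assays run by an outside contract provider. Values reported as IC50.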
The target in data set [6] is T1, NAD-dependent protein deacylase sirtuin-6. Description: […] in human PANC1 cells assessed as reduction in IGF2BP3 expression levels at 25 uM incubated for 72 hrs by Western blot analysis. The conditions noted are these: PANC-1. It counts as cell-based. In a few lines:
as §1

Data set [7] is described as follows: AUC (0 to infinity) in Sprague-Dawley rat at 2 mg/kg, iv after 0.25 to 24 hrs by LC-MS/MS analysis. In kind it is ADME, organism-based. Set-up: dose 2 mg/kg, route intravenous, time infinity. As to conditions: in vivo. The essentials: (§3)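 Male Sprague-Dawley rats, 6-8 weeks old. Dosing solution of 10 (PO) or 2 (IV) mg/mL in 5% DMSO, 10% Solutol and 85% saline, pH 7. Blood taken by cardiac puncture at 0.083–24 h (PO) or 0.25–24 h (IV). Plasma levels measured by LC-MS/MS. Values are mean ± SD, n = 3.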

Data set [8] is described as follows: Volume of distribution at steady state in Sprague-Dawley rat at 2 mg/kg, iv after 0.25 to 24 hrs by LC-MS/MS analysis. In kind it is ADME, organism-based. As to conditions: in vivo. The essentials: (§4)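 Male Sprague-Dawley rats, 6–8 weeks old, received a single dose of 10 mg/kg p.o. or 2 mg/kg i.v. The vehicle was 5% DMSO, 10% Solutol and 85% saline at pH 7. Blood was taken by cardiac puncture at 0.083–24 h (p.o.) or 0.25–24 h (i.v.), and plasma was measured by LC-MS/MS. Values are mean ± SD, n = 3.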

Data set [9] has as its target Histone deacetylase 2 (Homo sapiens, UniProt Q92769). As to the kind of experiment: Inhibition of HDAC2 (unknown origin) by FDL assay. In a few lines:
as §2

Data set [10] has as its target NAD-dependent protein deacetylase sirtuin-2 (Homo sapiens, UniProt Q8IXJ6). Description: Inhibition of SIRT2 (unknown origin) by FDL assay. In a few lines:
as §2

Data set [11] addresses T1, NAD-dependent protein deacylase sirtuin-6. As to the kind of experiment: Activation of N-terminal his-tagged human SIRT6 expressed in Escherichia coli M15 [pREP4] assessed as increase in deacetylation activity incubated for 2 hrs using Ac-RYQK(Ac)-AMC substrate by FDL assay relative to control.
A short description of data set [12]: Tmax in Sprague-Dawley rat at 10 mg/kg, po after 0.083 to 24 hrs by LC-MS/MS analysis. As to conditions: in vivo. It counts as ADME, organism-based. In a few lines: as §4
The target of data set [13] is T1, NAD-dependent protein deacylase sirtuin-6. Description: […] in human PANC1 cells assessed as reduction in H3K9ac levels incubated for 72 hrs by Western blot analysis. In kind it is cell-based. The conditions noted are these: PANC-1. The essentials:
as §1

Data set [14] can be described thus: AUC (0 to t) in Sprague-Dawley rat at 2 mg/kg, iv after 0.25 to 24 hrs by LC-MS/MS analysis. The conditions noted are these: in vivo. It counts as ADME, organism-based. In a few lines: as §3
For data set [15], the system named is SK-OV-3. As to the kind of experiment: Antiproliferative activity against human SKOV3 cells assessed as reduction in cell viability incubated for 72 hrs by MTT assay. In kind it is functional, cell-based.
Data set [16] addresses T1, NAD-dependent protein deacylase sirtuin-6. As to the kind of experiment: Activation of N-terminal his-tagged human SIRT6 expressed in Escherichia coli M15 [pREP4] assessed as increase in peptide demyristoylation incubated for 120 mins using Ac-EALPKK(Myr)-AMC substrate by HPLC analysis. In a few lines: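 SIRT6 (10 μM) incubated with 100 μM Ac-EALPKK(Myr)-AMC, 3 mM NAD⁺ in assay buffer, with DMSO or 25 μM compound, 37 °C for 2 h. Quenched with 100 mM HCl/160 mM acetic acid at 37 °C for 30 min, centrifuged, supernatant analysed by reverse-phase C18 HPLC, water/acetonitrile with 0.1% TFA.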

In data set [17] the test system is PANC-1. As to the kind of experiment: Antitumor activity against human PANC1 cells xenografted in BALB/c nude mouse assessed as inhibition of tumor growth at 150 mg/kg/day, po for 30 days relative to control. It counts as functional. The conditions noted are these: PANC-1, po, 720 h, read-out: TGI. The essentials: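 Female BALB/c nude mice, 6-8 weeks old, injected subcutaneously in the right flank with 5×10^6–1×10^7 PANC-1 cells. At 130-150 mm³, mice randomized into 4 groups (n = 6) and dosed orally once daily for 30 days against vehicle. Tumor volume followed over time. Inhibition rate assessed against control.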

For data set [18], the system named is MIA PaCa-2. Description: Antiproliferative activity against human MIAPaCa2 cells assessed as reduction in cell viability incubated for 72 hrs by MTT assay. It counts as functional, cell-based. In a few lines: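 PDAC cells grown in DMEM or RPMI1640 with 10% FBS and penicillin/streptomycin at 37 °C, 5% CO2. Plated in triplicate, then treated with a concentration series for 72 h. Viability read by MTT. IC50 calculated from dose-response curves.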

A short description of data set [19]: Half life in Sprague-Dawley rat at 2 mg/kg, iv after 0.25 to 24 hrs by LC-MS/MS analysis. In kind it is ADME, organism-based. As to conditions: in vivo. The essentials:
as §3

The subject of data set [20] is BXPC-3. As to the kind of experiment: Inhibition of cell migration of human BxPC3 cells at 10 umol/L incubated for 24 hrs by inverted microscopy relative to control. It counts as functional. The conditions noted are these: BXPC-3, 24 h. In a few lines: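 PDAC cells are grown to a confluent monolayer at 37 °C in 5% CO2. The monolayer is scratched with a 200 μL pipette tip to make a gap of constant width, then washed with PBS. Cells are exposed to a range of compound concentrations. They are imaged by inverted microscope after 24 h. Migrated cells are counted by hand, and inhibition is expressed relative to untreated wells (100%).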

This note sets out measurements from ChEMBL document CHEMBL4622973, “Discovery of Potent Small-Molecule SIRT6 Activators: Structure-Activity Relationship and Anti-Pancreatic Ductal Adenocarcinoma Activity” (J Med Chem, 2020).

Active and inactive are the calls of the source. The calls are words filed in the database; no cut-off is given here.

T1 sequence (Q8N6T7 whole entry): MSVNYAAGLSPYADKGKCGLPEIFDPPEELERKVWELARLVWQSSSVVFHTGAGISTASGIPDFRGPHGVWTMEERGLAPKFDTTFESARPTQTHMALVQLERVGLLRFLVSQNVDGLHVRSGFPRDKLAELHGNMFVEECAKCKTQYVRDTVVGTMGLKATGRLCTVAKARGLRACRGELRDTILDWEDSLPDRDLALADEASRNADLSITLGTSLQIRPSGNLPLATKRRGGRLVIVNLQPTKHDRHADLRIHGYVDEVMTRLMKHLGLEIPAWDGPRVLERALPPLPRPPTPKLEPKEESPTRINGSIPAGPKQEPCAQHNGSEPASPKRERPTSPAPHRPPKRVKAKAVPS
Chain of Protein deacetylase HDAC6 (Q9UBN7 whole entry): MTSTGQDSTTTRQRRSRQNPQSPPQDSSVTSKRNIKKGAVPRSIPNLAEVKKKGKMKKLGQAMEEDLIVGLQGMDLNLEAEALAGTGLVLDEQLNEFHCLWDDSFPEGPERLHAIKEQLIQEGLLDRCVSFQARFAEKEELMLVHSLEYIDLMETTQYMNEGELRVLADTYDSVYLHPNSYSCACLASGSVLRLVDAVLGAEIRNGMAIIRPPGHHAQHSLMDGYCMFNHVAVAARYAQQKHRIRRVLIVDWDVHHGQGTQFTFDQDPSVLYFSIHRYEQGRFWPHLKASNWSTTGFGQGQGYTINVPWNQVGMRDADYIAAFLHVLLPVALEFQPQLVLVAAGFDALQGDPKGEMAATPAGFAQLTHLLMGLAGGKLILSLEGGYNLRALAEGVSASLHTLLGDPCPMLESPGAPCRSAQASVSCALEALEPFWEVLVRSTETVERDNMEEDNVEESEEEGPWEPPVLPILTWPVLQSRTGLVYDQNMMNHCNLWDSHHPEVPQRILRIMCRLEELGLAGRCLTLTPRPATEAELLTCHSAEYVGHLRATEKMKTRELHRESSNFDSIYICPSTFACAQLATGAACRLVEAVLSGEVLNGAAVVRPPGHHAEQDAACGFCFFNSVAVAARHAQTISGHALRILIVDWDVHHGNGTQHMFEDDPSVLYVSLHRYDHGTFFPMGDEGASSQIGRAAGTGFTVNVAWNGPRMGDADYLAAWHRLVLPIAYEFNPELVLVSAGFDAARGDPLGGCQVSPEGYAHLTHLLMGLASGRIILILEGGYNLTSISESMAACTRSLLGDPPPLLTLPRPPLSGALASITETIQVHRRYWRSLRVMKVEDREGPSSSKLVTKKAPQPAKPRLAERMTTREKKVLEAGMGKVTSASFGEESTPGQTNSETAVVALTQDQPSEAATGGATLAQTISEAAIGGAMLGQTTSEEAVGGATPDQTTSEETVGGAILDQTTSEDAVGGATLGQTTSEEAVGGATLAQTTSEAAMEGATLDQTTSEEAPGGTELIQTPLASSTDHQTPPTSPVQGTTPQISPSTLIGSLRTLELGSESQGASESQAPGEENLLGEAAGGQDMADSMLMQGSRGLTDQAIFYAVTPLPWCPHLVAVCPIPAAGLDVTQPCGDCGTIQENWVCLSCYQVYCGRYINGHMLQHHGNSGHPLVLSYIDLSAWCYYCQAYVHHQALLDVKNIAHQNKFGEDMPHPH
Chain of NAD-dependent protein deacetylase sirtuin-2 (Q8IXJ6 whole entry): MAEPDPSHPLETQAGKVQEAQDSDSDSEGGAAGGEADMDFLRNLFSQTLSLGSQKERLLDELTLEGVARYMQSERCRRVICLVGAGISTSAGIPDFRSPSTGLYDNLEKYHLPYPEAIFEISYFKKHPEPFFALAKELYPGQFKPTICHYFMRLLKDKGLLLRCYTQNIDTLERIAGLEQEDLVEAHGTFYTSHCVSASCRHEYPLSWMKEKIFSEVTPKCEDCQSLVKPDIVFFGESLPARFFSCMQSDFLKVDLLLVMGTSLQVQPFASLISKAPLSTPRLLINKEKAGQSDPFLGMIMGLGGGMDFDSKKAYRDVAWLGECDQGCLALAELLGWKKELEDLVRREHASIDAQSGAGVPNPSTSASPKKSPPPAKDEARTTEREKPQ
Chain of Histone deacetylase 2 (Q92769 whole entry): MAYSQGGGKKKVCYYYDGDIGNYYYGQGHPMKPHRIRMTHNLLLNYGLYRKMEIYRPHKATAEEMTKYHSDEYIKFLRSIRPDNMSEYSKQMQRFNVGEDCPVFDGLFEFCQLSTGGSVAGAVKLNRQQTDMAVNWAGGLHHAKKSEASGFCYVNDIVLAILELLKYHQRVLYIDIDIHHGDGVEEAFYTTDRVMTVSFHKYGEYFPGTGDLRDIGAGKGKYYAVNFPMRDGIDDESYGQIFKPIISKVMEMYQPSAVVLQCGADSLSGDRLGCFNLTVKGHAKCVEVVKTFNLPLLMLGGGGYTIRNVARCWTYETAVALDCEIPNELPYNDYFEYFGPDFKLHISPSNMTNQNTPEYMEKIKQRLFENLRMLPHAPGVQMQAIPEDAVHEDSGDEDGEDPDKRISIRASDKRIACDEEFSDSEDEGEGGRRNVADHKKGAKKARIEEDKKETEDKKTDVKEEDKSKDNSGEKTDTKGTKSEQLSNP

Consider `O=C(NC(c1ccccc1)c1ccccc1)c1cc(-c2cc3ccccc3o2)nc2ccccc12`, for which the outcome in data set [1], in [2], in data set [15] and in data set [16] was Active. In addition, the Activity result in data set [3] and in data set [18] was “Dose-dependent effect” throughout. Further, the inhibition result in data set [4] and in data set [13] was “Dose-dependent effect” each time. Also, the IC50 in [5] is over 200 µM; in [9] it was over 200 µM; in [10], over 200 µM; in [18] (MIA PaCa-2, 72 h), 7.1 µM. In addition, the inhibition result in data set [6] was “Active”. This compound also yielded an AUC in data set [7] of 3381.49 ng·mL·h. The same compound gave a Vdss in data set [8] of 1112.8 L/kg. In addition, the EC1.5 in data set [11] worked out at 0.58 µM. Also, the EC50 in [11] was 5.35 µM. Besides, the Tmax in [12] was determined as 2 h. The compound further gave an AUCt in data set [14] of 3326.13 ng·mL·h. For the same compound, the inhibition in vivo at 150 mg/kg/day in [17] came out at 90.2%. The compound further displayed a t1/2 in data set [19] of 9.06 h. In data set [20], this compound came in with an inhibition at 10 µM of 70%.
